According to ChEMBL document CHEMBL2146476, “Discovery of selective glucocorticoid receptor modulator MK-5932” (Bioorg Med Chem, 2011):
The source made the active and inactive calls. The calls are words filed in the database; no cut-off is given here.

How the values were obtained:
[1] = target: T1, Glucocorticoid receptor (Homo sapiens) (UniProt P04150); assay: Transrepression activity at glucocorticoid receptor in human LPS and TPA-stimulated U937 cells assessed as effect on glucocorticoid-induced TNFalpha repression by beta lactamase reporter gene assay relative to dexamethasone; format: cell-based; settings: U-937
T1 sequence (whole entry): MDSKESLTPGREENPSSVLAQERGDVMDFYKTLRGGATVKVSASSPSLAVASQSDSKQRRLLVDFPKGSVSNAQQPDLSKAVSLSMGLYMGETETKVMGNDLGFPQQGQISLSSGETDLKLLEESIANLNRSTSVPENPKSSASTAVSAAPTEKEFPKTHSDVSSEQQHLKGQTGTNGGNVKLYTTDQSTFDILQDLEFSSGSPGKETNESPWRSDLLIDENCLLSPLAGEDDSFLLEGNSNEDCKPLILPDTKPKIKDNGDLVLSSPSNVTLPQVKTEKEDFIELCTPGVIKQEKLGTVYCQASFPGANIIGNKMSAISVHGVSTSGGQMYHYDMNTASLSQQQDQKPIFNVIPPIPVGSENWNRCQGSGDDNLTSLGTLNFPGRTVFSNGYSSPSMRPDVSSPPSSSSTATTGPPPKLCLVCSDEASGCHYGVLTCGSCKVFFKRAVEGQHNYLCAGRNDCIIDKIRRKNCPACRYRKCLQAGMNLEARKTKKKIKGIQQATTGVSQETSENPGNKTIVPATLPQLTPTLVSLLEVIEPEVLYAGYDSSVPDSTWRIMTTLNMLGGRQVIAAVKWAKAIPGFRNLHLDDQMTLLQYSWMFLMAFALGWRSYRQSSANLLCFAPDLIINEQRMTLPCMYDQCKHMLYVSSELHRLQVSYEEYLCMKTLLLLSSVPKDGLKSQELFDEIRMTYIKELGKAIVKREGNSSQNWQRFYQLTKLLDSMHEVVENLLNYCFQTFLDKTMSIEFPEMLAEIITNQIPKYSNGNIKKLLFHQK
In short: (§1)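 U937 cells stably carrying a β-lactamase reporter driven by the human TNF-α promoter (-1083 to +182), in 5% charcoal-stripped FBS. Stimulated with 1 µg/mL LPS plus 50 ng/mL TPA, compound exposure 16 h. β-Lactamase read out. Activity expressed as percent of the span between DMSO and 100 nM dexamethasone controls. Mean of at least three runs.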

[2] = target: T1, Glucocorticoid receptor (Homo sapiens); assay: Transactivation activity at GR-mediated modulation of MMTV promoter activity in human A549 cells transfected with luciferase gene linked to MMTV promoter after 16 hrs by luciferase reporter gene assay; format: cell-based
In short: (§2)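 HeLa or A549 cells transiently transfected with a luciferase reporter under the MMTV promoter (two GREs), in 10% charcoal-stripped FBS. Compound exposure 16 h, then luciferase measured. Activity expressed as percent of the span between DMSO and dexamethasone controls. Mean of at least three runs.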

[3] = target: T1, Glucocorticoid receptor (Homo sapiens); assay: Transactivation activity at GR-mediated modulation of MMTV promoter activity in human A549 cells transfected with luciferase gene linked to MMTV promoter after 16 hrs by luciferase reporter gene assay relative to dexamethasone; format: cell-based; in short: as §2
[4] = target: T1, Glucocorticoid receptor (Homo sapiens); assay: Transactivation activity at GR-mediated modulation of MMTV promoter activity in human HeLa cells transfected with luciferase gene linked to MMTV promoter after 16 hrs by luciferase reporter gene assay; format: cell-based; in short: as §2
[5] = target: T1, Glucocorticoid receptor (Homo sapiens); assay: Transactivation activity at GR-mediated modulation of MMTV promoter activity in human HeLa cells transfected with luciferase gene linked to MMTV promoter after 16 hrs by luciferase reporter gene assay relative to dexamethasone; format: cell-based; in short: as §2
Rattus norvegicus [6] = assay: Antiinflammatory activity in oxazolone-induced Sprague-Dawley rat chronic dermatitis model at 0.3 to 60 mg/kg, po qd administered after 7 days of oxazolone sensitization measured after 4 to 5 hrs last post treatment on day 14; format: functional, organism-based
In short: (§3)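 Intact 6-month-old female Sprague-Dawley rats sensitized with oxazolone on ventral abdomen on Day 0. One randomly selected ear challenged with oxazolone on Days 7 and 9, other ear given vehicle. Daily oral dosing for 7 d from Day 7, with 6-methylprednisolone or DEX as positive controls. Blood taken ~4-5 h after last dose for plasma insulin. Inflammation read as inter-ear thickness difference.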

Liver microsomes [7] = assay: Drug metabolism in rat liver microsomes assessed as metabolite M1 level up to 50 mins by LC-MS analysis; format: ADME, Microsome
Liver microsomes [8] = assay: Drug metabolism in rat liver microsomes assessed as metabolite M2 level up to 50 mins by LC-MS analysis; format: ADME, Microsome
Liver microsomes [9] = assay: Drug metabolism in human liver microsomes assessed as metabolite M1 level up to 50 mins by LC-MS analysis; format: ADME, Microsome
Liver microsomes [10] = assay: Drug metabolism in human liver microsomes assessed as metabolite M2 level up to 50 mins by LC-MS analysis; format: ADME, Microsome
Liver microsomes [11] = assay: Drug metabolism in human liver microsomes assessed as metabolite M3 level up to 50 mins by LC-MS analysis; format: ADME, Microsome
Rattus norvegicus [12] = assay: Toxicity in oxazolone-induced Sprague-Dawley rat chronic dermatitis model assessed as increase in plasma insulin level at 0.3 to 60 mg/kg, po qd administered after 7 days of oxazolone sensitization measured after 4 to 5 hrs last post treatment on day 14; format: organism-based; set-up: route oral; settings: in vivo; in short: as §3
Liver microsomes [13] = assay: Drug metabolism in rat liver microsomes assessed as metabolite M3 level up to 50 mins by LC-MS analysis; format: ADME, Microsome
Glucocorticoid receptor = target: T2, Glucocorticoid receptor (Homo sapiens, UniProt P04150); assay: Displacement of [3H]-dexamethasone from human full length GR expressed in insect Sf21 cells
T2 sequence (P04150 whole entry): T1 sequence (whole entry)
In short: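 Human full-length GR expressed in insect cells, incubated with compound and 3H-dexamethasone overnight at 4 °C. Bound radioactivity quantified after filtration capture. Nonspecific binding defined with excess unlabelled dexamethasone. Mean of at least two runs.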

[14] = target: T1, Glucocorticoid receptor (Homo sapiens); assay: Transrepression activity at glucocorticoid receptor in human LPS and TPA-stimulated U937 cells assessed as effect on glucocorticoid-induced TNFalpha repression by beta lactamase reporter gene assay; format: cell-based; settings: U-937; in short: as §1

Emax [1]: 73% | IP [2]: 186 nM | Emax [3]: 35% | IP [4]: 153 nM | Emax [5]: 23% | Drug metabolism (Liver microsomes [7]): Active | Drug metabolism (Liver microsomes [8]): Active | Drug metabolism (Liver microsomes [9]): Active | Drug metabolism (Liver microsomes [10]): Active | Drug metabolism (Liver microsomes [11]): Active | Drug metabolism (Liver microsomes [13]): Not Active | Ki (Glucocorticoid receptor): 3 nM | IP [14]: 131 nM
SMILES: C[C@]12Cc3cnn(-c4ccc(F)cc4)c3C=C1CC[C@@]2(O)CCc1ccc(F)cc1C(N)=O
Activity (Rattus norvegicus [6]): Active | Activity (Rattus norvegicus [12]): Non-toxic
